Reference: ChEMBL document CHEMBL3872218, “Synthesis and T-type calcium channel-blocking effects of aryl(1,5-disubstituted-pyrazol-3-yl)methyl sulfonamides for neuropathic pain treatment” (Eur J Med Chem, 2016)

Experiments:
[1] = system: Rattus norvegicus; assay: Antineuropathic pain activity in rat spinal nerve ligation model assessed as effect on mechanical allodynia by measuring frequency of paw withdrawal at 100 mg/kg, po measured at 5 hrs relative to gabapentin; type: functional
How it was run: (§1)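 Spinal nerve ligation rats tested 2 weeks after nerve surgery, 100 mg/kg oral, n = 4 per group. Behaviour re-tested at 1, 3 and 5 h after dosing. Mechanical allodynia: von Frey filament applied five times, every 3–4 s, to the hind paw on a wire mesh floor. Cold allodynia: acetone applied to the plantar hind paw on a metal mesh floor.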

[2] = system: Rattus norvegicus; assay: Antineuropathic pain activity in rat spinal nerve ligation model assessed as effect on mechanical allodynia by measuring frequency of paw withdrawal at 100 mg/kg, po measured at 1 hr relative to control; type: functional; how it was run: as §1
[3] = Ratio of drug level in brain to plasma in Sprague-Dawley rat at 10 mg/kg, iv at 2 hrs post dose; type: ADME, organism-based; settings: read-out: BPR
[4] = Metabolic stability in human liver microsomes assessed as compound remaining at 1 uM in presence of NADPH as cofactor by LC-MS/MS method; type: ADME; settings: read-out: Stability
How it was run: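 Pooled mixed-gender human liver microsomes incubated with compound at 37 °C with NADPH as cofactor. Result given as % parent compound remaining.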

[5] = system: Rattus norvegicus; assay: Antineuropathic pain activity in rat spinal nerve ligation model assessed as effect on cold allodynia by measuring frequency of paw withdrawal at 100 mg/kg, po measured at 5 hrs relative to gabapentin; type: functional; how it was run: as §1
[6] = Drug uptake in Sprague-Dawley rat brain at 10 mg/kg, po at 2 hrs post dose; type: ADME, organism-based; settings: read-out: Drug uptake
[7] = system: Rattus norvegicus; assay: Antineuropathic pain activity in rat spinal nerve ligation model assessed as effect on cold allodynia by measuring frequency of paw withdrawal at 100 mg/kg, po measured at 3 hrs relative to control; type: functional; how it was run: as §1
[8] = Apparent volume of distribution at steady state in Sprague-Dawley rat at 10 mg/kg, iv; type: ADME, organism-based; settings: in vivo, read-out: Vdss(app)
[9] = target: T1, CYP1A2 (Homo sapiens, UniProt P05177); assay: Inhibition of human CYP1A2 assessed as remaining activity at 10 uM using vivid CYP450 substrate measured after 15 mins by fluorescence assay relative to alpha-naphthoflavon; type: ADME; settings: probe vivid CYP450 substrate, read-out: Activity
T1 sequence (P05177 whole entry): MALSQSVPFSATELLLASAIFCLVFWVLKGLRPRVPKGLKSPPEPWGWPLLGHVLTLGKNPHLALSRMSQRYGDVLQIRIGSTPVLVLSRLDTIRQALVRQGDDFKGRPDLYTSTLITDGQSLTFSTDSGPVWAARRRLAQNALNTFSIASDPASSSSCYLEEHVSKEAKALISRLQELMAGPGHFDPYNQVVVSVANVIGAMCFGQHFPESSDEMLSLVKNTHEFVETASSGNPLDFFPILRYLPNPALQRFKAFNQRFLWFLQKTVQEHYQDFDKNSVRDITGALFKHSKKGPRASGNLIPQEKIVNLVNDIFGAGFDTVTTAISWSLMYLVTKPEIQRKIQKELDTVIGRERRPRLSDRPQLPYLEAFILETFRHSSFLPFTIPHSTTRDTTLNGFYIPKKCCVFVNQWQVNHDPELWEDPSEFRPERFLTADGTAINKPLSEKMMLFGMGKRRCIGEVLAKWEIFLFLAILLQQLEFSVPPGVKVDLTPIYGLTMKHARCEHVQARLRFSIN
How it was run: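 Vivid fluorescence CYP assay: test compound at […] in water, mixed with BACULOSOMES master pre-mix and regeneration system, preincubated 15 min at 37 °C. Reaction started with Vivid substrate and NADPH. Remaining activity read by fluorescence as % of control, triplicate, mean ± SD. Isoform-specific reference inhibitors: α-naphthoflavone (1A2), sulfaphenazole (2C9), quinidine (2D6), ketoconazole (3A4).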

Kp at 2 h [3]: 1.4
remaining at 1 µM [4]: 1.72%
concentration at 2 h [6]: 8.6 ng/mL
Vd [8]: 4.95 L/kg
activity at 0.25 h, 10 µM [9]: 45.6%
SMILES: CC(C)Cc1cc(CNS(=O)(=O)c2cccc(F)c2)nn1-c1ccccc1
MPE [1]: 43.02%
MPE [2]: 1.63%
MPE [5]: 185.11%
MPE [7]: 73.87%
